Experimental data published in ChEMBL document CHEMBL3813637, “Synthesis and Antiproliferative and Metabolic Evaluations of Novel Securinine Derivatives” (ACS Med Chem Lett, 2016).

Columns and labels:
[1] = system: Plasma; test: Metabolic stability in rat plasma at 5 uM after 2 hrs by ZQ-LC-MS analysis; type: ADME, cell-free
In short: (§1)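 Compounds were incubated in rat, mouse and human plasma for 120 min at 37 °C. The result is reported as the percentage of parent compound remaining.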

[2] = system: Liver microsome; test: Metabolic stability in rat liver microsomes at 2 uM after 1 hr by ZQ-LC-MS analysis; type: ADME
[3] = Antiproliferative activity against human HCT116 cells assessed as reduction in cell viability at 1 uM after 72 hrs by ATPlite assay; type: functional; details: HCT-116, 72 h, read-out: GI
In short: (§2)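 HCT-116 human colon cancer cells exposed to compound for 72 h at 20, 10 or 1 μM. Growth inhibition is expressed as percentage relative to nontreated cells.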

[4] = system: A549; test: Antiproliferative activity against human A549 cells assessed as reduction in cell viability after 72 hrs by ATPlite assay; type: functional, cell-based; details: A549, 72 h
In short: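 IC50 values were determined on a panel of four human cancer lines (HCT-116, A-549, HL-60, A-375), with camptothecin and etoposide as reference compounds.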

[5] = Antiproliferative activity against human HL60 cells assessed as reduction in cell viability after 72 hrs by ATPlite assay; type: functional, cell-based; details: HL-60, 72 h
In short: (§3)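 IC50 determined in human cancer cell lines (HCT-116, A-375 melanoma, HL-60, A-549). Camptothecin and etoposide served as reference compounds.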

[6] = system: Plasma; test: Metabolic stability in human plasma at 5 uM after 2 hrs by ZQ-LC-MS analysis; type: ADME, cell-free; in short: as §1
[7] = system: Liver microsome; test: Metabolic stability in human liver microsomes at 2 uM after 1 hr by ZQ-LC-MS analysis; type: ADME
[8] = Antiproliferative activity against human HCT116 cells assessed as reduction in cell viability at 10 uM after 72 hrs by ATPlite assay; type: functional; details: HCT-116, 72 h, read-out: GI; in short: as §2
[9] = system: Plasma; test: Metabolic stability in mouse plasma at 5 uM after 2 hrs by ZQ-LC-MS analysis; type: ADME, cell-free; in short: as §1
[10] = Metabolic stability in mouse liver microsomes at 2 uM after 1 hr by ZQ-LC-MS analysis; type: ADME
[11] = Antiproliferative activity against human HCT116 cells assessed as reduction in cell viability after 72 hrs by ATPlite assay; type: functional, cell-based; details: HCT-116, 72 h; in short: as §3
[12] = Antiproliferative activity against human HCT116 cells assessed as reduction in cell viability at 20 uM after 72 hrs by ATPlite assay; type: functional; details: HCT-116, 72 h, read-out: GI; in short: as §2
[13] = system: A-375; test: Antiproliferative activity against human A375 cells assessed as reduction in cell viability after 72 hrs by ATPlite assay; type: functional, cell-based; details: A-375, 72 h; in short: as §3

Row | Compound | Stability [1] | Stability [2] | inhibition of growth at 1 µM [3] [%] | IC50 [4] [nM] | IC50 [5] [nM] | Stability [6] | Stability [7] | inhibition of growth at 10 µM [8] [%] | Stability [9] | Stability [10] | IC50 [11] [nM] | inhibition of growth at 20 µM [12] [%] | IC50 [13] [nM]
1 | O=C1C=C2C=C[C@@H]3C[C@@]2(O1)[C@H]1CCCCN31 [SECURININE] | Stable | Unstable | 7.6 | > 10000 | > 10000 | Stable | Stable | 50.6 | Stable | Unstable | > 10000 | 90.7 | 
2 | CN(C)c1ccc(C#CC2=C[C@@H]3C[C@@]4(OC(=O)C=C24)[C@H]2CCCCN32)cc1 | Unstable | Unstable | 99.7 | 600 | 420 | Unstable | Unstable | 100 | Unstable | Unstable | 420 | 100 | 170
